Assay outcomes (PubChem)
DAT uptake mod – human DAT dopamine uptake with cocaine, either direction | Q01959 | B-score at 10 µM | LLC-PK1 hDAT cells, [14C]-dopamine uptake with cocaine IC80; actives deviate in either direction | actives 1.3% (n = 110,000);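 active = Z score or B-score, a plate-position-corrected score, falls beyond the plate's 99.7% confidence bounds, in either direction; inactive = both scores lie inside the 99.7% bounds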;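 also: scored against the spread of the other compound wells on the same plate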
E coli RNAP – inhibitors of Escherichia coli RNA polymerase; P0A8V2; E. coli RNA polymerase, fluorescence transcription assay; inhibition, %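 (tested at 10 µM)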; actives 0.2% (n = 62,000); AID 559; in the data active = inhibition above about 20%;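 also: 0% = enzyme without compound and 100% = no enzyme blank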
HEK293 NFkB inh – lowers PMA/ionomycin-induced NF-kB signal in HEK293 cells; HEK-293 NF-kB luciferase reporter, luminescence; inhibition, % at 3 µM; actives 0.21% (n = 62,000); AID 465;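 active = inhibition above the mean of all tested compounds plus 3 SD, cut at about 40% in these data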;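 also: 0% = stimulated DMSO wells and 100% = 10 µM reference inhibitor 5653914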
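System – HEK-293 cells with stable firefly luciferase reporter driven by four HIV NF-kB elements · Doses – one dose, 3 µM · Schedule – 1 h compound pre-incubation, 16 h PMA/ionomycin at 37 °C · Technique – luminescence from luciferase substrate reagent · Measure – percent inhibition normalized per plate to DMSO and reference-inhibitor controls · Replicates – tested once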
AP complement – orthogonal test for alternative complement pathway inhibitors; Human serum alternative complement pathway, LPS-coated ELISA, C3 deposition; tested in compound mixtures; inhibition, % at 5 µM; AID 1235; actives 0.08% (n = 62,000);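 active = inhibition above 30% in each of the two pooled mixtures holding the compound, so the lower value exceeds 30%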;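 also: 0% = serum in Mg-EGTA without compound and 100% = EDTA serum blank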
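Medium: diluted human serum in Mg2+-EGTA GVB++. Assay system: human serum complement alternative pathway, C3 deposition onto LPS. Also added: Plate-bound LPS. Technique: Anti-C3 ELISA, OD 450 nm. Measure: percent inhibition. Incubation: 1 h at 37 °C. Dosing: 5 µM each compound, pools of ten, 50 µM per pool.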
D1 allo mod – allosteric modulators of human D1 dopamine receptor | P21728 | HEK293 D1, CRE-luciferase, dopamine EC30 potentiation; actives deviate in either direction | B-score at 10 µM | actives 5.9% (n = 58,000);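 active = luminescence count or its row- and column-corrected plate score outside the 99.7% band of the plate's sample wells, on either side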
Target sequence (P21728 whole entry, looked up): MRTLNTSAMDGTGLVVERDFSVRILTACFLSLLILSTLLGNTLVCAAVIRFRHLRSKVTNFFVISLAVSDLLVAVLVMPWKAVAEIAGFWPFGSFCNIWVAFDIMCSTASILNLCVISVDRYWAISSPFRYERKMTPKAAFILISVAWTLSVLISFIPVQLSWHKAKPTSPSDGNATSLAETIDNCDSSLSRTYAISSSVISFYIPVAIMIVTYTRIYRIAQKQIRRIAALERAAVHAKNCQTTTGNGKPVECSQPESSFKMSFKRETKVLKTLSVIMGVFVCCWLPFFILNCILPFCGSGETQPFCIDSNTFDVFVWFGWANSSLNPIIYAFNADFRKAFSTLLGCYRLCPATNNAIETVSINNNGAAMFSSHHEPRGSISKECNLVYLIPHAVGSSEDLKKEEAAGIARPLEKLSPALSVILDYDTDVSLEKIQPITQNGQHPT
Starred values were filed as active, the others as inactive; · = not tested or not shown. This excerpt belongs to a sample that is enriched for hits.

SMILES	DAT uptake mod	E coli RNAP	HEK293 NFkB inh	AP complement	D1 allo mod
CC(C)Cc1nc(N2CCN(C(=O)Cc3ccccc3)CC2)c(C#N)c2c1COC(C)(C)C2	·	6	·	·	·
COC(=O)CSc1nc(C)cc(C(F)(F)F)c1C#N	-1.2	·	·	·	·
Cn1c(=O)c2cc(S(=O)(=O)NCCC(=O)NCC3CCCO3)ccc2n(C)c1=O (stereo unspecified)	-0.059	3	4	-1	-0.063
Cc1ccc(-c2nnc(N3CCN(C(=O)c4ccco4)CC3)c3ccccc23)cc1	2.9*	10	2	7	-1.8
Cn1nc(-c2ccc(Cl)cc2)c2cc(C(=O)NCCN3CCOCC3)sc21	2.6*	-4	19	12	-0.75
COc1cc(C2/C(=C(/O)c3ccc(F)cc3)C(=O)C(=O)N2CCCC(=O)O)ccc1O (stereo unspecified)	0.0044	-4	9	-8	-3.9*
CN1CCN(C(=O)c2cc3nc(-c4ccc(Cl)cc4)cc(C(F)(F)F)n3n2)CC1	0.48	1	9	3	-3.7*
C=CCn1cc(C(=O)NCc2ccco2)c(=O)c2cc(S(=O)(=O)N3CCCCCC3)ccc21	3.3*	6	14	4	0.52
Cc1cc(=O)oc(C)c1C(=O)NCC(C)NC(=O)c1c(C)cc(=O)oc1C (stereo unspecified)	3.2*	6	·	·	·
CN(C)/C=C(\C#N)C(=O)Nc1ccc(F)cc1	-2.2*	·	·	·	·
CC(C)(C)C(=O)NCCCc1nc2ccccc2n1CCCOc1ccc(Cl)cc1	3.4*	·	·	·	·
Cc1cc(Oc2ccccc2)nc(OCC#N)n1	-0.26	3	20	-1	2.9
CCCCC(=O)Nc1cccc(NC(=O)c2ccccc2Br)c1	0.86	·	·	·	·
CCO[C@H]1OC(C(N)=O)=C[C@@H](C)[C@@H]1CCCO	-1.8	·	·	·	·
C=CS(=O)(=O)c1ccc(Oc2ccc(S(=O)(=O)C=C)cc2)cc1	·	5	81*	21	-4.8*
COc1ccccc1NC(=O)c1oc2ccccc2c1NC(=O)c1cc(OC)c(OC)c(OC)c1	·	6	11	2	14*
CC(=Nc1cccc(O)c1)c1sc2ccccc2c1O	-0.29	13	·	-1	-4.3*
COC(=O)c1[nH]c2cc(C)ccc2c1NC(=O)CN1CCCc2ccccc21	2.8*	4	-6	3	-0.038
CCN(CC)S(=O)(=O)c1ccc(N=Nc2c(C)[nH]n(C(N)=S)c2=O)cc1	-3*	·	·	·	·
C=CCOC(=O)c1[nH]c2c(c1C)C(=O)CC(c1cc(OC)c(OC)c(OC)c1)C2 (stereo unspecified)	-0.36	14	17	19	-3.2*
Cc1cccc(NC(=S)NC(=O)c2cc(-c3ccccc3)nc3ccccc23)c1	-0.9	·	·	·	·
Cc1cc(N2CCN(c3ccccc3)CC2)nc(NCc2ccccc2)n1	-0.55	10	-8	5	-3.5*
O=C(O)C(c1ccccc1)C1(O)CCCC1 (stereo unspecified)	1.7*	5	18	14	·
Cc1csc(NC(C)c2nc3cc(C(F)(F)F)ccc3n2CCCO)n1 (stereo unspecified)	-2.7*	·	·	·	·
O=C(CCCOc1ccccc1)N1CCN(c2ccccn2)CC1	2.4	4	-8	5	-2.9*
SMILES	DAT uptake mod	E coli RNAP	HEK293 NFkB inh	AP complement	D1 allo mod
COC(=O)Nc1ccc(OCc2ccccc2)cc1	0.13	11	-14	3	-0.51
O=C1CCCC2=C1C(c1ccc(Cl)cc1)C1C(=O)c3ccccc3C1=N2 (stereo unspecified)	2.6*	·	·	·	·
O=c1/c(=C/c2ccccn2)sc2nc3ccccc3n12	·	4	-42	4	-3.8*
O=C(Nc1cccs1)Nc1ccccc1Cl	0.098	-5	8	3	-0.26
N#Cc1c(NC(=O)CSc2nc(N)cc(=O)[nH]2)sc2c1CCCCCC2	-0.63	3	11	5	-0.56
Cc1ccccc1NCCNc1ccccc1C	0.48	·	·	·	·
O=C(CSc1nnc2c(n1)[nH]c1ccc(F)cc12)OCc1ccccc1	-8.6*	10	5	1	-0.63
COc1cccc(/C=N/n2c(SC)nnc2-c2ccccc2)c1O	-0.18	7	7	-3	-2.3
O=C(NCCc1ccc(Cl)cc1)C1CCC(=O)N1Cc1ccc(F)cc1 (stereo unspecified)	0.47	·	·	·	·
CCCn1c(SCC(N)=O)nnc1-c1ccco1	-0.56	11	9	-9	-3.2*
Cc1nnc(SC(=O)N2c3ccccc3Sc3ccccc32)s1	-0.042	6	28	16	-3.3*
Fc1ccc(-c2nnc(NC3=NCCCCC3)o2)cc1	·	0	26	7	-6.6*
Cn1cc(/C=N/n2cnc3scc(-c4ccc(Cl)cc4)c3c2=O)c2ccccc21	-0.89	4	40*	2	0.86
C=CCOC(=O)C1=C(C)NC(=O)NC1c1ccc(OC(=O)c2ccco2)c(OC)c1 (stereo unspecified)	1.3	3	2	2	-5.4*
CC(=O)Nc1ccc(S(=O)(=O)N2CCN(C)CC2)cc1	-1.4	·	·	·	·
CC(=O)Nc1ccc(S(=O)(=O)N2CCc3ccccc3C2)cc1	-8.8*	·	·	·	·
CCOC(=O)c1cc2occc2n1CC(=O)N1CCCc2ccccc21	-1	9	-1	2	4.2*
Cc1ccc(OCc2nc(-c3ccccn3)no2)c(Br)c1	1.4	1	-15	1	-5.7*
CCN(CC)c1ccc2cc(NC(=O)CCC(=O)O)c(=O)oc2c1	-0.41	-7	53*	-1	-7.7*
Cc1c(NS(C)(=O)=O)c(=O)n(-c2ccccc2)n1C	-0.34	8	20	4	-0.75
COc1ccc(-n2ncc3c(N4CCCCC4)ncnc32)cc1	1.6	11	58*	9	-7.1*
CC(=O)Oc1ccc(-c2cc3c(OC(C)=O)cc(OC(C)=O)cc3oc2=O)cc1	0.054	·	·	·	·
CC1(c2ccccc2)NC(=O)N(CC(=O)NC(=O)NC2CCCC2)C1=O (stereo unspecified)	0.075	1	7	17	-0.98
COc1ccc(Cl)c(N2CCN(CCCNC(=O)Nc3ccc(C)cc3)CC2)c1	·	1	18	-5	·
CC1CCN(CCCCOc2ccccc2[N+](=O)[O-])CC1	-0.082	·	·	·	·
CCCC(=O)c1cc(F)c(N2CCOCC2)cc1C	0.48	-2	6	-9	0.21
CCc1cc(=O)oc2cc(OCC(N)=O)c(Cl)cc12	-0.6	·	·	·	·
